Test results published in ChEMBL document CHEMBL4251593, “Nontoxic combretafuranone analogues with high in vitro antibacterial activity” (Eur J Med Chem, 2018).
≈ marks a conversion by molar mass, not a printed value.

Columns and labels:
[1] = system: Staphylococcus epidermidis; experiment: Antibacterial activity against Staphylococcus epidermidis HK6966/08 clinical isolate after 24 hrs by microdilution assay; assay type: functional; conditions: HK6966/08, 24 h
HL-60 [2] = experiment: Induction of apoptosis in human HL60 cells assessed as caspase 3/7 activity after 24 hrs by caspase-glo luminescent assay; assay type: cell-based; conditions: HL-60, 24 h
Outline: (§1)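 Cells were seeded at 500 per well in their growth media and exposed to 12 concentrations from 40 µM to 1 nM, delivered from DMSO, in triplicate. After 24 h, caspase-3/7 activity was read by Caspase-Glo luminescence. Data were normalized and ED50 was fitted by variable-slope nonlinear regression.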

K562 [3] = experiment: Cytotoxicity against human K562 cells assessed as reduction in cell viability after 48 hrs by ATPlite-based luminescent assay; conditions: K562, 48 h
Outline: (§2)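 Cells were grown […] with 10% FBS, glutamax, NEAA and pen/strep at 37 °C, 5% CO2. Media were DMEM for RPE-1, HepG2 and BJ (BJ plus 10 ng/ml bFGF), F-12K for PC3, and IMDM for K562/HL-60. Cells were seeded at 500 per well and dosed from DMSO at 12 concentrations, 40 µM to 1 nM, in triplicate. After 48 h, intracellular ATP was read by luminescence. ED50 was obtained by variable-slope nonlinear regression.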

Escherichia coli [4] = experiment: Antibacterial activity against Escherichia coli ATCC 8739 after 48 hrs by microdilution assay; assay type: functional; conditions: ATCC 8739, 48 h
Outline: (§3)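 Broth microdilution in Mueller-Hinton medium buffered to pH 7.4 (±0.2), with DMSO as diluent at no more than 2% final. Compounds were tested as 2-fold serial dilutions from 2000 to 0.488 µmol/l. The inoculum was 0.5 McFarland (1.5×10^8 cfu/ml). Plates were held at 37 °C and read visually at 24 and 48 h. MIC was taken as 95% growth inhibition versus control, determined twice in duplicate.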

Pseudomonas aeruginosa [5] = experiment: Antibacterial activity against Pseudomonas aeruginosa ATCC 9027 after 48 hrs by microdilution assay; assay type: functional; conditions: ATCC 9027, 48 h; outline: as §3
BJ = experiment: Cytotoxicity against human BJ cells assessed as reduction in cell viability after 48 hrs by ATPlite-based luminescent assay; outline: as §2
HepG2 [6] = experiment: Cytotoxicity against human HepG2 cells assessed as reduction in cell viability after 48 hrs by ATPlite-based luminescent assay; conditions: HepG2, 48 h; outline: as §2
[7] = system: Staphylococcus epidermidis; experiment: Antibacterial activity against Staphylococcus epidermidis HK6966/08 clinical isolate after 48 hrs by microdilution assay; assay type: functional; conditions: HK6966/08, 48 h
Klebsiella pneumoniae [8] = experiment: Antibacterial activity against Klebsiella pneumoniae HK14368/08 clinical isolate after 24 hrs by microdilution assay; assay type: functional; conditions: HK14368/08, 24 h
Staphylococcus aureus [9] = experiment: Antibacterial activity against methicillin-resistant Staphylococcus aureus HK5996/08 clinical isolate after 48 hrs by microdilution assay; assay type: functional; conditions: HK5996/08, 48 h
Pseudomonas aeruginosa [10] = experiment: Antibacterial activity against Pseudomonas aeruginosa ATCC 9027 after 24 hrs by microdilution assay; assay type: functional; conditions: ATCC 9027, 24 h; outline: as §3
K562 [11] = experiment: Induction of apoptosis in human K562 cells assessed as caspase 3/7 activity after 24 hrs by caspase-glo luminescent assay; assay type: cell-based; conditions: K562, 24 h; outline: as §1
TERT-RPE1 [12] = experiment: Cytotoxicity against human RPE1 cells assessed as reduction in cell viability after 48 hrs by ATPlite-based luminescent assay; conditions: RPE-1, 48 h; outline: as §2
Klebsiella pneumoniae [13] = experiment: Antibacterial activity against Klebsiella pneumoniae HK14368/08 clinical isolate after 48 hrs by microdilution assay; assay type: functional; conditions: HK14368/08, 48 h
Staphylococcus aureus [14] = experiment: Antibacterial activity against methicillin-resistant Staphylococcus aureus HK5996/08 clinical isolate after 24 hrs by microdilution assay; assay type: functional; conditions: HK5996/08, 24 h
TERT-RPE1 [15] = experiment: Induction of apoptosis in human RPE1 cells assessed as caspase 3/7 activity after 24 hrs by caspase-glo luminescent assay; assay type: cell-based; conditions: RPE-1, 24 h; outline: as §1
Escherichia coli [16] = experiment: Antibacterial activity against Escherichia coli ATCC 8739 after 24 hrs by microdilution assay; assay type: functional; conditions: ATCC 8739, 24 h; outline: as §3
Enterococcus sp. [17] = experiment: Antibacterial activity against Enterococcus sp. HK14365/08 clinical isolate after 24 hrs by microdilution assay; assay type: functional; conditions: HK14365/08, 24 h
PC-3 [18] = experiment: Induction of apoptosis in human PC3 cells assessed as caspase 3/7 activity after 24 hrs by caspase-glo luminescent assay; assay type: cell-based; conditions: PC-3, 24 h; outline: as §1
MCF7 = experiment: Cytotoxicity against human MCF7 cells assessed as reduction in cell viability after 48 hrs by ATPlite-based luminescent assay; conditions: MCF7, 48 h
Staphylococcus aureus [19] = experiment: Antibacterial activity against Staphylococcus aureus ATCC 6538 after 48 hrs by microdilution assay; assay type: functional; conditions: ATCC 6538, 48 h
Klebsiella pneumoniae [20] = experiment: Antibacterial activity against Klebsiella pneumoniae HK11750/08 clinical isolate after 48 hrs by microdilution assay; assay type: functional; conditions: HK11750/08, 48 h
Klebsiella pneumoniae [21] = experiment: Antibacterial activity against Klebsiella pneumoniae HK11750/08 clinical isolate after 24 hrs by microdilution assay; assay type: functional; conditions: HK11750/08, 24 h
Enterococcus sp. [22] = experiment: Antibacterial activity against Enterococcus sp. HK14365/08 clinical isolate after 48 hrs by microdilution assay; assay type: functional; conditions: HK14365/08, 48 h
HepG2 [23] = experiment: Induction of apoptosis in human HepG2 cells assessed as caspase 3/7 activity after 24 hrs by caspase-glo luminescent assay; assay type: cell-based; conditions: HepG2, 24 h; outline: as §1
HL-60 [24] = experiment: Cytotoxicity against human HL60 cells assessed as reduction in cell viability after 48 hrs by ATPlite-based luminescent assay; conditions: HL-60, 48 h; outline: as §2
Staphylococcus aureus [25] = experiment: Antibacterial activity against Staphylococcus aureus ATCC 6538 after 24 hrs by microdilution assay; assay type: functional; conditions: ATCC 6538, 24 h
PC-3 [26] = experiment: Cytotoxicity against human PC3 cells assessed as reduction in cell viability after 48 hrs by ATPlite-based luminescent assay; conditions: PC-3, 48 h; outline: as §2

Compound | MIC95 [1] [µM] | IC50 (HL-60 [2]) [µM] | IC50 (K562 [3]) [µM] | MIC95 (Escherichia coli [4]) [µM] | MIC95 (Pseudomonas aeruginosa [5]) [µM] | IC50 (BJ) [µM] | IC50 (HepG2 [6]) [µM] | MIC95 [7] [µM] | MIC95 (Klebsiella pneumoniae [8]) [µM] | MIC95 (Staphylococcus aureus [9]) [µM] | MIC95 (Pseudomonas aeruginosa [10]) [µM] | IC50 (K562 [11]) [µM] | IC50 (TERT-RPE1 [12]) [µM] | MIC95 (Klebsiella pneumoniae [13]) [µM] | MIC95 (Staphylococcus aureus [14]) [µM] | IC50 (TERT-RPE1 [15]) [µM] | MIC95 (Escherichia coli [16]) [µM] | MIC95 (Enterococcus sp. [17]) [µM] | IC50 (PC-3 [18]) [µM] | IC50 (MCF7) [µM] | also measured
O=C1OCC(c2ccccc2)=C1c1ccc(F)cc1 | 125 (≈ 31.8 µg/mL) | > 40 | > 40 | > 500 | > 500 | > 40 | > 40 | 125 (≈ 31.8 µg/mL) | > 500 | 125 (≈ 31.8 µg/mL) | > 500 | > 40 | > 40 | > 500 | 125 (≈ 31.8 µg/mL) | > 40 | > 500 | > 500 | > 40 | > 40 | MIC95 (Staphylococcus aureus [19]): 15.6 µM (≈ 3.97 µg/mL); MIC95 (Klebsiella pneumoniae [20]): > 500 µM; MIC95 (Klebsiella pneumoniae [21]): > 500 µM; MIC95 (Enterococcus sp. [22]): > 500 µM; IC50 (HepG2 [23]): > 40 µM; IC50 (HL-60 [24]): > 40 µM; MIC95 (Staphylococcus aureus [25]): 15.6 µM (≈ 3.97 µg/mL); IC50 (PC-3 [26]): > 40 µM
COc1ccc(C2=C(c3ccc(Br)cc3)C(=O)OC2)cc1 | 1000 (≈ 345 µg/mL) | 2.18 | 0.53 | > 1000 | > 1000 | > 40 | > 40 | > 1000 | > 1000 | > 1000 | > 1000 | > 40 | 3.35 | > 1000 | > 1000 | 56.4 | > 1000 | > 1000 | > 40 | 14.3 | MIC95 (Staphylococcus aureus [19]): > 1000 µM; MIC95 (Klebsiella pneumoniae [20]): > 1000 µM; MIC95 (Klebsiella pneumoniae [21]): > 1000 µM; MIC95 (Enterococcus sp. [22]): > 1000 µM; IC50 (HepG2 [23]): > 40 µM; IC50 (HL-60 [24]): 0.83 µM; MIC95 (Staphylococcus aureus [25]): > 1000 µM; IC50 (PC-3 [26]): > 40 µM
O=C1OCC(c2ccc(C(F)(F)F)cc2)=C1c1ccncc1 | 250 (≈ 76.3 µg/mL) | > 40 | > 40 | > 500 | > 500 | > 40 | > 40 | 250 (≈ 76.3 µg/mL) | > 500 | 500 (≈ 153 µg/mL) | > 500 | > 40 | > 40 | > 500 | 500 (≈ 153 µg/mL) | > 40 | > 500 | > 500 | > 40 | > 40 | MIC95 (Staphylococcus aureus [19]): > 500 µM; MIC95 (Klebsiella pneumoniae [20]): > 500 µM; MIC95 (Klebsiella pneumoniae [21]): > 500 µM; MIC95 (Enterococcus sp. [22]): > 500 µM; IC50 (HepG2 [23]): > 40 µM; IC50 (HL-60 [24]): > 40 µM; MIC95 (Staphylococcus aureus [25]): > 500 µM; IC50 (PC-3 [26]): > 40 µM
Cc1ccc(C2=C(c3cccc(Cl)c3)C(=O)OC2)cc1 | 15.6 (≈ 4.45 µg/mL) | > 40 | 0.21 | > 500 | > 500 | > 40 | > 40 | 15.6 (≈ 4.45 µg/mL) | > 500 | 15.6 (≈ 4.45 µg/mL) | > 500 | > 40 | 0.88 | > 500 | 15.6 (≈ 4.45 µg/mL) | > 40 | > 500 | > 500 | > 40 | > 40 | MIC95 (Staphylococcus aureus [19]): 1.95 µM (≈ 0.555 µg/mL); MIC95 (Klebsiella pneumoniae [20]): > 500 µM; MIC95 (Klebsiella pneumoniae [21]): > 500 µM; MIC95 (Enterococcus sp. [22]): > 500 µM; IC50 (HepG2 [23]): > 40 µM; IC50 (HL-60 [24]): 0.48 µM; MIC95 (Staphylococcus aureus [25]): 1.95 µM (≈ 0.555 µg/mL); IC50 (PC-3 [26]): > 40 µM
COc1ccc(C2=C(c3ccc(OC)c(OC)c3)C(CO)OC2=O)cc1 (stereo not given) | 62.5 (≈ 22.3 µg/mL) | > 40 | > 40 | > 125 | > 125 | > 40 | > 40 | 62.5 (≈ 22.3 µg/mL) | > 125 | 125 (≈ 44.5 µg/mL) | > 125 | > 40 | > 40 | > 125 | 125 (≈ 44.5 µg/mL) | > 40 | > 125 | > 125 | > 40 | > 40 | MIC95 (Staphylococcus aureus [19]): 125 µM (≈ 44.5 µg/mL); MIC95 (Klebsiella pneumoniae [20]): > 125 µM; MIC95 (Klebsiella pneumoniae [21]): > 125 µM; MIC95 (Enterococcus sp. [22]): > 125 µM; IC50 (HepG2 [23]): > 40 µM; IC50 (HL-60 [24]): > 40 µM; MIC95 (Staphylococcus aureus [25]): 125 µM (≈ 44.5 µg/mL); IC50 (PC-3 [26]): > 40 µM
